# Assay results published in ChEMBL document CHEMBL1136006, “New PET imaging agent for the serotonin transporter: [(18)F]ACF (2-[(2-amino-4-chloro-5-fluorophenyl)thio]-N,N-dimethyl-benzenmethanamine)” (J Med Chem, 2002).
# Assays:
# [1] = organism: Rattus norvegicus; test: Ratio of regional brain distribution of [18F]-ACF radiolabeled compound in rat remainder to that of cerebellum after 240 min; type: ADME, organism-based; settings: in vivo, 4 h
# Outline: (§1)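 Rats (three per group) under ether anesthesia got 30 μCi tracer in 0.2 mL saline into the femoral vein and were killed by cardiac excision at the stated time. Cortex, striatum, hippocampus, cerebellum, hypothalamus and the rest of brain were dissected, weighed and gamma counted. %dose/g was taken against counts of a diluted initial dose. Regional ratios are each region's %dose/g over cerebellum's. Mean ± SD.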
# [2] = organism: Rattus norvegicus; test: Regional brain distribution of [18F]ACF radiolabeled compound in rat hippocampus after 120 min; type: ADME, organism-based; settings: in vivo, 2 h; outline: as §1
# [3] = organism: Rattus norvegicus; test: Organ distribution of [18F]ACF radiolabeled compound in rat brain after 240 min; type: ADME, organism-based; settings: in vivo, 4 h
# Outline: (§2)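 Rats, three per time point, under ether anesthesia; 30 μCi tracer in 0.2 mL saline injected into femoral vein. Sacrificed by cardiac excision under ether at 2, 30, 60, 120 or 240 min. Organs removed, weighed and counted; % dose/organ calculated against counts of 1% of initial dose counted at the same time. Average of three rats ± SD.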
# [4] = organism: Rattus norvegicus; test: Ratio of regional brain distribution of [18F]-ACF radiolabeled compound in rat remainder to that of cerebellum after 120 min; type: ADME, organism-based; settings: in vivo, 2 h; outline: as §1
# [5] = organism: Rattus norvegicus; test: Ratio of regional brain distribution of [18F]ACF radiolabeled compound in rat hypothalamus to that of cerebellum after 120 min; type: ADME, organism-based; settings: in vivo, 2 h; outline: as §1
# [6] = organism: Rattus norvegicus; test: Regional brain distribution of [18F]-ACF radiolabeled compound in rat striatum after 240 min; type: ADME, organism-based; settings: in vivo, 4 h; outline: as §1
# [7] = target: Sodium-dependent noradrenaline transporter (Homo sapiens, UniProt P23975); test: In vitro binding affinity in LLC-PK1 cells by Norepinephrine transporter binding assay by using [125I]-IPT as a radioligand; type: cell-based
# Sequence of Sodium-dependent noradrenaline transporter (P23975 whole entry, looked up): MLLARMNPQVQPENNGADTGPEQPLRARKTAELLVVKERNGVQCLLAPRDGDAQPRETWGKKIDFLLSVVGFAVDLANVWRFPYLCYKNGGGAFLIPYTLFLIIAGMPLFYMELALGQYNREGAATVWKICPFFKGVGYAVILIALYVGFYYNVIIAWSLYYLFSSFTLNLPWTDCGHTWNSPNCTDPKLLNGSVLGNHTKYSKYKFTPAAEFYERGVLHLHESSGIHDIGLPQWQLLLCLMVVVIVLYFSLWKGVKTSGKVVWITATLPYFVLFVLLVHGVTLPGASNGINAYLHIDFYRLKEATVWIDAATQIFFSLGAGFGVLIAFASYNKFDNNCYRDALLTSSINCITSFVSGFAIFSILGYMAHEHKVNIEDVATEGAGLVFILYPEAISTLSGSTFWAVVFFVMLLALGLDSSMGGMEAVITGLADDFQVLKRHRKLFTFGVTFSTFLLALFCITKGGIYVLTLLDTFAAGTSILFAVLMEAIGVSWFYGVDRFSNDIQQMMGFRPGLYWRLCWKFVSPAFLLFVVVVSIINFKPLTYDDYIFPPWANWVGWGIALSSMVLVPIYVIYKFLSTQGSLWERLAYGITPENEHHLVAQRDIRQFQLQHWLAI
# Outline: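 LLC-PK1 cell membrane homogenates overexpressing DAT or NET. Incubated with 0.4 nM [125I]IPT and 8–10 competitor concentrations (10^-10 to 10^-5 M) in 50 mM Tris-HCl pH 7.4, 120 mM NaCl, 0.1% BSA for 1 h at room temperature. Nonspecific binding defined with 10 μM CFT. Filtered, gamma-counted, nonlinear regression. Mean ± SEM of three determinations in duplicate.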
# [8] = organism: Rattus norvegicus; test: Organ distribution of [18F]-ACF radiolabeled compound in rat skin after 120 min; type: ADME, organism-based; settings: in vivo, 2 h
# Outline: (§3)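 Under ether anesthesia, 30 μCi no-carrier-added tracer in 0.2 mL saline injected into the femoral vein. Rats killed by cardiac excision at the stated time. Organs were removed, weighed and counted; % dose/organ was calculated against counts of a 1% initial-dose standard. Three rats per time, average ± SD.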
# [9] = organism: Rattus norvegicus; test: Organ distribution of [18F]ACF radiolabeled compound in rat blood after 60 min; type: ADME, organism-based; settings: in vivo, 1 h; outline: as §2
# [10] = organism: Rattus norvegicus; test: Organ distribution of [18F]ACF radiolabeled compound in rat liver after 240 min; type: ADME, organism-based; settings: in vivo, 4 h; outline: as §2
# [11] = organism: Rattus norvegicus; test: Organ distribution of [18F]-ACF radiolabeled compound in rat muscle after 240 min; type: ADME, organism-based, Muscle tissue; settings: in vivo, 4 h; outline: as §3
# [12] = tested on: Rattus norvegicus; test: Effect of pretreatment with nisoxatine with a dose of 2 mg/kg (i.v.) on specific binding of [18F]ACF in rat brain striatum; type: ADME, organism-based; set-up: dose 2 mg/kg, route intravenous; settings: in vivo, iv
# Outline: (§4)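 Rats pretreated iv with drug (2 mg/kg) or saline 5 min before iv [18F]ACF (50 μCi). Sacrificed 1 h after tracer. Brain regions were dissected, weighed and counted, and % dose/g was calculated against a diluted initial dose. Drug-treated rats were compared with saline controls by ANOVA/Dunnett's test (p<0.05). Three rats per point, average ± SD.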
# [13] = organism: Rattus norvegicus; test: Regional brain distribution of [18F]-ACF radiolabeled compound in rat cortex after 240 min; type: ADME, organism-based; settings: in vivo, 4 h; outline: as §1
# [14] = organism: Rattus norvegicus; test: Regional brain distribution of [18F]ACF radiolabeled compound in rat cerebellum after 30 min; type: ADME, organism-based; settings: in vivo, 0.5 h; outline: as §1
# [15] = organism: Rattus norvegicus; test: Organ distribution of [18F]-ACF radiolabeled compound in rat liver after 30 min; type: ADME, organism-based; settings: in vivo, 0.5 h; outline: as §3
# [16] = organism: Rattus norvegicus; test: Regional brain distribution of [18F]ACF radiolabeled compound in rat striatum after 30 min; type: ADME, organism-based; settings: in vivo, 0.5 h
# Outline: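 Rats, three per group, under ether anaesthesia, given 30 μCi no-carrier-added tracer in 0.2 mL saline into the femoral vein. They were killed at the stated time by cardiac excision under ether. Striatum and other brain regions were dissected, weighed and counted. %dose/g was calculated against counts of 1% of the injected dose, as mean ± SD of three rats.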
# [17] = tested on: Rattus norvegicus; test: Ratio of effect of pretreatment with methylphenidate with a dose of 2 mg/kg (i.v.) on specific binding of [18F]ACF in rat brain striatum to that of cerebellum; type: ADME, organism-based; set-up: dose 2 mg/kg, route intravenous; settings: in vivo, iv
# Outline: (§5)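 Rats (three per point) pretreated iv with competing drug at 2 mg/kg or saline (control) 5 min before iv [18F]ACF (50 μCi). At 1 h post tracer, brain regions (cortex, striatum, hippocampus, cerebellum, hypothalamus, remainder) dissected, weighed, counted as % dose/g and expressed as ratio to cerebellum. Average ± SD; ANOVA with Dunnett's test vs saline controls, p < 0.05.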
# [18] = organism: Rattus norvegicus; test: Ratio of regional brain distribution of [18F]-ACF radiolabeled compound in rat hypothalamus to that of cerebellum after 30 min; type: ADME, organism-based; settings: in vivo, 0.5 h; outline: as §1
# [19] = organism: Rattus norvegicus; test: Ratio of regional brain distribution of [18F]-ACF radiolabeled compound in rat striatum to that of cerebellum after 240 min; type: ADME, organism-based; settings: in vivo, 4 h; outline: as §1
# [20] = tested on: Rattus norvegicus; test: Ratio of effect of pretreatment with nisoxatine with a dose of 2 mg/kg (i.v.) on specific binding of [18F]ACF in rat brain remainder to that of cerebellum; type: ADME, organism-based; set-up: dose 2 mg/kg, route intravenous; settings: in vivo, iv; outline: as §5
# [21] = organism: Rattus norvegicus; test: Organ distribution of [18F]-ACF radiolabeled compound in rat muscle after 30 min; type: ADME, organism-based, Muscle tissue; settings: in vivo, 0.5 h; outline: as §3
# [22] = Effect of pretreatment with nisoxatine with a dose of 2 mg/kg (i.v.) on specific binding of [18F]ACF in rat brain cerebellum; type: functional, organism-based; set-up: dose 2 mg/kg; outline: as §4
# [23] = organism: Rattus norvegicus; test: Regional brain distribution of [18F]-ACF radiolabeled compound in rat remainder (rest of brain) after 30 min; type: ADME, organism-based; settings: in vivo, 0.5 h; outline: as §1
# [24] = organism: Rattus norvegicus; test: Organ distribution of [18F]ACF radiolabeled compound in rat spleen after 240 min; type: ADME, organism-based; settings: in vivo, 4 h; outline: as §2
# [25] = organism: Rattus norvegicus; test: Organ distribution of [18F]ACF radiolabeled compound in rat blood after 120 min; type: ADME, organism-based; settings: in vivo, 2 h; outline: as §2
# [26] = organism: Rattus norvegicus; test: Organ distribution of [18F]-ACF radiolabeled compound in rat kidney after 240 min; type: ADME, organism-based; settings: in vivo, 4 h; outline: as §3
# [27] = tested on: Rattus norvegicus; test: Ratio of effect of pretreatment with (+)-McN5652 with a dose of 2 mg/kg (i.v.) on specific binding of [18F]ACF in rat brain striatum to that of cerebellum; type: ADME, organism-based; set-up: dose 2 mg/kg, route intravenous; settings: in vivo, iv; outline: as §5
# [28] = organism: Rattus norvegicus; test: Organ distribution of [18F]-ACF radiolabeled compound in rat bone after 240 min; type: ADME, organism-based, Bone element; settings: in vivo, 4 h; outline: as §3
# [29] = organism: Rattus norvegicus; test: Regional brain distribution of [18F]-ACF radiolabeled compound in rat cerebellum after 2 min; type: ADME, organism-based; settings: in vivo; outline: as §1
# [30] = organism: Rattus norvegicus; test: Ratio of regional brain distribution of [18F]-ACF radiolabeled compound in rat cortex to that of cerebellum after 240 min; type: ADME, organism-based; settings: in vivo, 4 h
# Outline: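 Rats, three per time point, given 30 μCi tracer in 0.2 mL saline into femoral vein under ether anesthesia; killed at 2, 30, 60, 120 or 240 min. Cortex, striatum, hippocampus, cerebellum, hypothalamus and rest of brain dissected, weighed, counted; % dose/g against diluted initial dose, then each region divided by cerebellum. Average of three rats ± SD.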
# [31] = organism: Rattus norvegicus; test: Ratio of regional brain distribution of [18F]ACF radiolabeled compound in rat hippocampus to that of cerebellum after 60 min; type: ADME, organism-based; settings: in vivo, 1 h; outline: as §1
# [32] = organism: Rattus norvegicus; test: Regional brain distribution of [18F]ACF radiolabeled compound in rat remainder (rest of brain) after 120 min; type: ADME, organism-based; settings: in vivo, 2 h; outline: as §1
smiles,measurement,setting,value
CN(C)Cc1ccccc1Sc1cc(F)c(Cl)cc1N,Ratio,[1],1.58
same,Dose/g,[2],0.14%
same,Dose/g,[3],0.06 % dose/organ
same,Ratio,[4],2.34
same,Ratio,[5],3.23
same,Dose/g,[6],0.05%
same,Ki,[7],650 nM
same,Dose/g,[8],2.61 % dose/organ
same,Dose/g,[9],4.65%
same,Dose/g,[10],3.55 % dose/organ
same,Dose/g,[11],2.08 % dose/organ
same,Dose/g,[12],0.47%
same,Dose/g,[13],0.03%
same,Dose/g,[14],0.37%
same,Dose/g,[15],15.2 % dose/organ
same,Dose/g,[16],0.76%
same,Ratio,[17],2.75
same,Ratio,[18],2.29
same,Ratio,[19],2.35
same,Ratio,[20],2.17
same,Dose/g,[21],10.7 % dose/organ
same,Dose/g,[22],0.19%
same,Dose/g,[23],0.67%
same,Dose/g,[24],0.03 % dose/organ
same,Dose/g,[25],3.2 % dose/organ
same,Dose/g,[26],0.51 % dose/organ
same,Ratio,[27],1.48
same,Dose/g,[28],0.27 % dose/organ
same,Dose/g,[29],1.33%
same,Ratio,[30],1.52
same,Ratio,[31],2.91
same,Dose/g,[32],0.12%
